Compounds with a hit are over-represented: about 2% of the library has one in this group of screens.
UHRF1 binding: blocks human UHRF1 binding to methylated DNA | Q96T88 | UHRF1 binding to methylated oligo, TR-FRET | inhibition, % at 4.4 µM | 370,000 compounds, 0.75% hits | AID 687016; in the data active = inhibition above about 21%;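 also: UHRF1 SRA domain binding a hemimethylated CpG hairpin DNA probe; 0% = median of test compound wells and 100% = reference inhibitor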
ASAP1 inh: blocks human ASAP1-stimulated Arf1 GTP hydrolysis; Q9ULH1; GDP FP detection; AID 624377; inhibition, % at 16.5 µM; 360,000 compounds, 0.19% hits; in the data active = inhibition above about 25%;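 also: 0% = vehicle with enzyme and substrate and 100% = no enzyme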
Target sequence (Q9ULH1 325-724 limits assumed): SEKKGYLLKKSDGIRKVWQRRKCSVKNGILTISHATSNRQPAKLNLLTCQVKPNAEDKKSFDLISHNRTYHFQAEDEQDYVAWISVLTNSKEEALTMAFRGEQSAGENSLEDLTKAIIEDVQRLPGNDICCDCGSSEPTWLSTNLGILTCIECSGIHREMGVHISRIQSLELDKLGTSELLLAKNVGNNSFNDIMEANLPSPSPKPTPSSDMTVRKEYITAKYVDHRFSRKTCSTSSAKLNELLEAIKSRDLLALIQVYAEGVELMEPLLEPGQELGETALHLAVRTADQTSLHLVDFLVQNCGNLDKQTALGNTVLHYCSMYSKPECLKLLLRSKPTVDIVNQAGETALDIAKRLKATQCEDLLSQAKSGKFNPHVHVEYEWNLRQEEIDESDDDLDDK
LEDGF integ inh: blocks HIV-1 LEDGF/p75-dependent DNA integration | 370,000 compounds, 0.64% hits | AID 743269 | inhibition, % at 3.7 µM | TR-FRET IN-LEDGF/p75 DNA integration, Eu/Cy5;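 active = inhibition above the screen-wide mean plus 3 SD, cut at about 13% in these data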;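 also: signal is the Cy5 over europium emission ratio at 671 and 618 nm; 0% = plate median of compound wells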
TCR-CD3 inh: inhibitors of human TCR-CD3 interaction; AID 651800; 360,000 compounds, 0.37% hits; inhibition, % at 9.4 µM; TAMRA-labeled TCR probe fluorescence, biochemical; in the data active = inhibition above about 19%;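 also: recombinant mutant TCR 2C K166C tagged with TAMRA read by polarization; 0% = receptor in buffer alone and 100% = receptor with positive control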
MBD2 DNA inh: MBD2-methylated oligo binding inhibition; Q9UBB5; TR-FRET, MBD2 binding to methylated oligonucleotide; inhibition, % at 4.4 µM; 370,000 compounds, 0.31% hits; in the data active = inhibition above about 13%
ARFGAP1 inh: inhibitors of rat ARFGAP1 | AID 651572 | inhibition, % at 16.5 µM | Arfgap1-stimulated ARF1 GTP hydrolysis, GDP FP detection | 360,000 compounds, 0.26% hits | Q62848;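 active = inhibition above a per-plate limit, mean inhibition of low control wells plus 3 SD, cut at about 25% in these data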;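 also: 0% = DMSO wells with enzyme and 100% = wells lacking Arfgap1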
Target sequence (Q62848 1-136 limits assumed): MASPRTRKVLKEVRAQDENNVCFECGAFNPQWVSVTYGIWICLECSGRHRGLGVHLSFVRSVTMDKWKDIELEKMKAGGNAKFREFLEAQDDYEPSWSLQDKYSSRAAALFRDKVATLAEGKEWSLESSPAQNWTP
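Repeats: one replicate per compound; assay system: rat Arfgap1 catalytic domain, aa 1-136; times: enzyme reaction 120 min at 25 °C after 20 min preincubation; detection: FP of antibody-bound GDP Alexa 633 tracer, ex 620/em 688 nm; benchmarks: high control wells lacking Arfgap1, low control full reaction with DMSO; reagent: human ARF1(Δ1-17)-GTP substrate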
IN multimer up: activates HIV-1 integrase multimerization in LEDGF counter-screen. shares compounds with LEDGF integ inh. TR-FRET HIV-1 integrase multimerization, biochemical. activation, % at 7.7 µM. 2,000 compounds, 17% hits. AID 1053131; in the data active = activation above about 8.9%
TR-FRET interf: optically interferes with TR-FRET readout in LEDGF counter-screen; shares compounds with LEDGF integ inh; TR-FRET optical interference counterscreen, HIV-1 IN multimerization; inhibition, % at 7.7 µM; 2,000 tested, under 10 active;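 active = inhibition above the mean over all tested compounds plus 3 SD, which no compound reached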;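 also: 0% = integrase with antibodies and DMSO and 100% = antibodies without integrase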
IN-LEDGF confirm: LEDGF/p75-dependent HIV-1 integration inhibition, confirmation; TR-FRET LEDGF/p75-dependent HIV-1 integration, biochemical; AID 1053136; inhibition, % at 3.7 µM; shares compounds with LEDGF integ inh; 2,000 compounds, 36% hits; in the data active = inhibition above about 14%
* hit, by the source's call; · = no result shown.

SMILES	UHRF1 binding	ASAP1 inh	LEDGF integ inh	TCR-CD3 inh	MBD2 DNA inh	ARFGAP1 inh	IN multimer up	TR-FRET interf	IN-LEDGF confirm
COc1ccc(-c2noc(CN(Cc3nccn3C)C(C)C)n2)cc1	1	9	-2	5	-5	10	·	·	·
C(=N\NC1=Nc2cccc3cccc1c23)/c1ccccc1	1	19	19*	-3	0	-2	0	-1	-7
CCC(=O)Nc1cccc(NC(=S)NC(=O)c2ccccc2Cl)c1	4	2	4	3	-1	10	·	·	·
CCOC(=O)C1(C)CCCN(C(=O)C(c2ccccc2)c2ccccc2)C1 (stereo not given)	0	-2	1	-1	-6	9	·	·	·
O=C(O)/C(=C/c1ccco1)NC(=O)c1ccccc1	7	3	27*	10	-3	0	-2	8	7
CCCCC[C@@H](C)N1C[C@H](COCc2ccccc2)Oc2cc(N3CC[C@H](N(C)C)C3)ccc2S1(=O)=O	0	-1	16*	0	-3	4	0	-2	-2
N#Cc1cccc(NC(=O)OCCN2C(=O)CCC23CCC(c2ccccc2)CC3)c1 (stereo not given)	1	·	-3	·	-1	·	·	·	·
COc1cccc(NC(=O)CN(C)C(=O)Cc2ccc3c(c2)OCCO3)c1	-2	-18	92*	0	2	-4	-2	8	-2
CC(=O)c1ccc(NC(=S)NC(=O)Cc2ccc(Cl)cc2)cc1	4	-8	15*	5	0	9	8	-28	-3
Cc1cc(F)ccc1C(O)c1ncc(-c2ccccc2Cl)[nH]1 (stereo not given)	1	1	-4	-2	1	9	·	·	·
COc1c(O)c(O)c2oc(-c3ccccc3)cc(=O)c2c1OC	-2	2	-8	-2	3	6	·	·	·
CC(=O)N1CCN(c2ccc(NCc3ccco3)cc2)CC1	1	10	21*	0	-1	4	4	-19	-5
O=C(Nc1nc(-c2ccco2)c(-c2ccco2)s1)c1ccc(F)cc1F	-2	3	11	1	-6	-3	·	·	·
COc1ccc(CC(=O)N2CCC(n3nccc3NC(=O)C3CC3)CC2)cc1	-3	0	3	5	3	15	·	·	·
COc1ccc(OCc2cc(C(=O)NCc3cccc(C)n3)no2)c(Cl)c1	0	13	0	5	-4	-10	·	·	·
CN(C)/C=N/c1ncn(-c2ncc(C(F)(F)F)cc2Cl)n1	-1	12	17*	11	-5	-4	1	-5	-6
N=C1/C(=C\c2ccc(SCc3ccco3)o2)C(=O)N=C2SC=NN12	51*	-8	49*	-13	12	-2	8	-39	50*
O=C(Nc1ccc(C(=O)O)cc1)/C(=C\c1ccc2c(c1)OCO2)NC(=O)c1ccccc1Cl	1	-15	-3	4	3	2	·	·	·
COC(=O)Cn1c(=NC(=O)c2nc3ccccc3s2)sc2cc(S(N)(=O)=O)ccc21	-2	-6	0	5	1	2	·	·	·
CCOc1ccc(CC2S/C(=N/c3ccccn3)NC2=O)cc1 (stereo not given)	1	3	1	3	-3	-11	·	·	·
Cc1nnc(-c2ccc(Oc3ccc(Br)cc3)c([N+](=O)[O-])c2)o1	0	-5	16*	-2	5	8	0	2	-7
NS(=O)(=O)c1ccc(CCNC(=O)c2ccc(Cl)nc2)cc1	1	7	16*	-4	1	4	0	2	-8
Cc1ccc(S(=O)(=O)N2c3ccccc3C[C@H]2CC=C(c2ccccc2)c2ccccc2)cc1	0	·	6	·	1	·	·	·	·
Oc1ccc(N=Nc2ccccc2-c2nn[nH]n2)c(O)c1	-4	-2	19*	2	-5	-14	18*	-64	9
COc1ccccc1C=NN=C(NN=Cc1ccccc1OC)NN=Cc1ccccc1OC	4	7	32*	-7	-2	8	4	-13	-7
SMILES	UHRF1 binding	ASAP1 inh	LEDGF integ inh	TCR-CD3 inh	MBD2 DNA inh	ARFGAP1 inh	IN multimer up	TR-FRET interf	IN-LEDGF confirm
COc1ccc(-c2csc3nc(-c4ccc(C)cc4)oc(=O)c23)cc1OC	-1	-7	2	0	-6	1	·	·	·
CCCN=C1N/C(=C\c2ccco2)C(=O)N1c1ccccc1	-1	6	3	-2	-4	2	·	·	·
CC1(OC(=O)c2ccc(Cl)nc2)C(=O)C=C2C=C3CCCN3C=C2C1=O (stereo not given)	13	-11	18*	16	-1	-5	8	-42	42*
O=C(NC1CCCC1)c1ccc(COc2ccccc2)o1	3	·	-4	·	8	·	·	·	·
O=C(OCn1nnc2ccccc2c1=O)c1cccc(S(=O)(=O)N2CCOCC2)c1	0	0	2	2	1	-3	·	·	·
O=C(NCCN1CCOCC1)N1c2ccccc2Sc2ccccc21	-1	0	2	-2	7	-12	·	·	·
COCCNC(=O)/C(C#N)=C/c1c(N2CCN(C)CC2)nc2ccccn2c1=O	-3	-3	1	2	-2	-3	·	·	·
COc1ccc(CC(=O)O/N=C(\N)Cc2cccc3ccccc23)cc1	-1	4	14*	-3	0	7	-1	3	-1
CCC(C)(C)NC(=O)C(c1cccc(OC)c1OC)N(C(=O)CCC(=O)Nc1cc(C)on1)C(C)C (stereo not given)	0	-6	16*	1	-5	-1	-1	3	-14
CC1CCN(c2ccc(/C=N\Nc3nncn3N)cc2[N+](=O)[O-])CC1	4	-1	47*	2	-6	-4	2	-8	-15
O=C(CNCc1ccc(Cl)cc1)Nc1ccc(C(=O)N2CCCCCC2)cc1	0	-20	4	2	-2	-8	·	·	·
COc1ccc(CC(=O)NCCC(C)C)cc1S(=O)(=O)N1CCOCC1	-1	14	89*	4	5	1	-3	14	-2
Cc1cc(NC(=O)COC(=O)[C@@H](NS(=O)(=O)c2ccc(Br)cc2)C(C)C)no1	0	-2	-6	-9	1	1	·	·	·
O=C1CC(c2ccccc2)=NN1c1ccccc1	16	1	21*	-4	6	1	1	-4	2

Source: PubChem (The Scripps Research Institute Molecular Screening Center)
